From ChEMBL document CHEMBL1154055, “Synthesis and structure-activity relationships of N-(4-amino-2,6-diisopropylphenyl)-N'-(1,4-diarylpiperidine-4-yl)methylureas as anti-hyperlipidemic agents” (Bioorg Med Chem, 2009)
pIC50: −log10 of the molar value. ≈ marks a conversion by molar mass, not a printed value. Calls of active or inactive are those of the source. The calls are words filed in the database; no cut-off is given here.

Assays:
[1] = target: T1, Sterol O-acyltransferase 1 (Rattus norvegicus, UniProt O70536); assay: Inhibition of ACAT in rat macrophages assessed as incorporation of extracellular [3H]-oleic acid-BSA complex into the intracellular cholesteryl ester after 24 hrs; type: cell-based
T1 sequence (O70536 whole entry): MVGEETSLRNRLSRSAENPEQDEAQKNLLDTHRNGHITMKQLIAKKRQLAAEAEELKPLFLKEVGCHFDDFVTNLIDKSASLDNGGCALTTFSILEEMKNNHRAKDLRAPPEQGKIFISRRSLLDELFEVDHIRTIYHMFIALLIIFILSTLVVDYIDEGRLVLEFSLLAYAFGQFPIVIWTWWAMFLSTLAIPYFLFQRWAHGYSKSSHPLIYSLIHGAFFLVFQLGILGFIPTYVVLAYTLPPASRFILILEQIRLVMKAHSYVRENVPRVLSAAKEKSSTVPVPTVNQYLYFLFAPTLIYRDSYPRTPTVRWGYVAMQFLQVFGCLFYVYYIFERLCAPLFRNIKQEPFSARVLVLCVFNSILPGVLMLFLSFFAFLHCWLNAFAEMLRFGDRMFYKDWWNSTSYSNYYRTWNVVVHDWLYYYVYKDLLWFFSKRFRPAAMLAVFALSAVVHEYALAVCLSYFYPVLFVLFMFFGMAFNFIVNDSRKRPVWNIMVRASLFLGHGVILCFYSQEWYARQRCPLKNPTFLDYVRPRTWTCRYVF
Summary of the method: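 Cells seeded at 2 × 10⁶ cells/mL/well, incubated 24 h at 37 °C (humidified, 5% CO₂) in medium containing liposomes, ³H-oleic acid–BSA complex and a range of compound concentrations. Protein measured by Lowry method.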

[2] = system: HepG2; assay: Up-regulation of LDL receptor expression in human HepG2 cells at 100 nM by immunoblot analysis; type: functional, cell-based
Summary of the method: (§1)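 HepG2 cells exposed to compound, lysed in 125 mM Tris–HCl pH 8.0, 2 mM CaCl₂, 1% Triton X-100 with protease inhibitor cocktail, then centrifuged. LDL receptor detected by immunoblot with mouse monoclonal anti-LDL-R antibody (clone IgG-C7).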

[3] = Solubility at pH 7.4; type: physicochemical; conditions: buffer
[4] = system: HepG2; assay: Up-regulation of LDL receptor expression in human HepG2 cells at 10 uM by immunoblot analysis; type: functional, cell-based; summary of the method: as §1

SMILES	pIC50 [1]	Activity [2]	solubility [3]	Activity [4]
COc1ccccc1N1CCC(CNC(=O)Nc2c(C(C)C)cc(N)cc2C(C)C)(c2ccccc2)CC1	7.09	inactive		
COc1cccc(C2(CNC(=O)Nc3c(C(C)C)cc(N)cc3C(C)C)CCN(c3ncccc3OC)CC2)c1	8.22			
COc1cccc(C2(CNC(=O)Nc3c(C(C)C)cc(N)cc3C(C)C)CCN(c3ccccn3)CC2)c1	7.49			
COc1cccc(C2(CNC(=O)Nc3c(C(C)C)cc(N)cc3C(C)C)CCN(c3ccccc3OCCCN)CC2)c1.Cl	6.71	Active	32 µg/mL	
COc1cccc(C2(CNC(=O)Nc3c(C(C)C)cc(N)cc3C(C)C)CCN(c3cccnc3)CC2)c1	6.33			
COc1ccccc1N1CCC(CNC(=O)Nc2c(C(C)C)cc(N)cc2C(C)C)(c2cccc(O)c2)CC1	6.10	inactive		
COc1cccc(C2(CNC(=O)Nc3c(C(C)C)cc(N)cc3C(C)C)CCN(c3ccccc3OC)CC2)c1	7.43	Active		
COc1cccc(C2(CNC(=O)Nc3c(C(C)C)cc(N)cc3C(C)C)CCN(c3ccccc3OC(C)C)CC2)c1	7.43	Active		
COc1cccc(C2(CNC(=O)Nc3c(C(C)C)cc(N)cc3C(C)C)CCN(c3ccccc3OCCCO)CC2)c1.Cl.Cl	7.74	Active	22 µg/mL	
COc1cccc(C2(CNC(=O)Nc3c(C(C)C)cc(N)cc3C(C)C)CCN(c3ccccc3OCCCN(C)C)CC2)c1.Cl	6.62		> 250 µg/mL	
COc1cccc(C2(CNC(=O)Nc3c(C(C)C)cc(N)cc3C(C)C)CCN(c3ccccc3OCCO)CC2)c1	7.02	Active		
COc1cccc(C2(CNC(=O)Nc3c(C(C)C)cc(N)cc3C(C)C)CCN(c3ccccc3OCC(F)(F)F)CC2)c1	7.32	Active		
CCCCn1c(=O)c(NC(=O)Nc2c(C(C)C)cc(N)cc2C(C)C)c(-c2cccc(OCCCO)c2)c2cccnc21	7.51	Active	10 µg/mL (≈ 17.1 µM)	
COc1cccc(C2(CNC(=O)Nc3c(C(C)C)cccc3C(C)C)CCN(c3ccccc3)CC2)c1				inactive
COc1ccc(N2CCC(CNC(=O)Nc3c(C(C)C)cc(N)cc3C(C)C)(c3cccc(OC)c3)CC2)cc1	6.85	inactive		
COc1cccc(C2(CNC(=O)Nc3c(C(C)C)cc(N)cc3C(C)C)CCN(c3ccncc3)CC2)c1	< 6.00			
COc1cccc(C2(CNC(=O)Nc3c(C(C)C)cc(N)cc3C(C)C)CCN(c3ccccc3O)CC2)c1		inactive		
COc1ccccc1N1CCC(CNC(=O)Nc2c(C(C)C)cc(N)cc2C(C)C)(c2cccc(OCCCO)c2)CC1	7.21	Active		
COc1cccc(C2(CNC(=O)Nc3c(C(C)C)cc(N)cc3C(C)C)CCN(c3ncccc3OCCCO)CC2)c1	8.40			
CC(C)c1cc(C(C)C)c(CC(=O)NS(=O)(=O)Oc2c(C(C)C)cccc2C(C)C)c(C(C)C)c1 [AVASIMIBE]	6.32	inactive		
CCCCOc1ccccc1N1CCC(CNC(=O)Nc2c(C(C)C)cc(N)cc2C(C)C)(c2cccc(OC)c2)CC1	7.49	Active	0.3 µg/mL (≈ 0.511 µM)	
COc1cccc(C2(CNC(=O)Nc3c(C(C)C)cc(N)cc3C(C)C)CCN(c3ccccc3OC(F)(F)F)CC2)c1	7.17	Active		
COc1cccc(N2CCC(CNC(=O)Nc3c(C(C)C)cc(N)cc3C(C)C)(c3cccc(OC)c3)CC2)c1	7.32	inactive		
COc1cccc(C2(CNC(=O)Nc3c(C(C)C)cc(N)cc3C(C)C)CCN(c3ccccc3)CC2)c1	7.40			inactive
